Measurements from the EternaBench riboswitch data.

Test system: MS2 coat protein
Experiment: apparent Kd, MS2 coat protein; higher = weaker binding; RNA-MaP array; FMN 200 µM where present
Method in brief: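 Designs on Illumina sequencing-chip clusters, transcribed by stalled E. coli RNA polymerase, were exposed to SNAP-549-labelled MS2 coat protein in doubling steps from 0.7 or 1.5 nM up to 3 µM, without and then with constant ligand. The buffer held 100 mM Tris-HCl pH 7.5, 80 mM KCl, 4 mM MgCl2, BSA, DTT, yeast tRNA and Tween-20. Apparent Kd values are medians of filtered per-cluster binding-curve fits to green signal normalised to red-channel RNA signal and control-cluster median Fmax.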

[1] = designed as: ON switch for flavin mononucleotide, no ligand
[2] = ligand present: flavin mononucleotide, designed as: ON switch for flavin mononucleotide
[3] = designed as: OFF switch for flavin mononucleotide, no ligand
[4] = ligand present: flavin mononucleotide, designed as: OFF switch for flavin mononucleotide

Row | Sequence | apparent Kd [1] [nM] | apparent Kd [2] [nM] | apparent Kd [3] [nM] | apparent Kd [4] [nM]
1 | GCGUUCUUGUAGAAGGUACAUGAAAUCUAUUUUUAACACAUGAAACAUGAGGAUCACCCAUGUUGUAAGGAUAUACAUGAACGC | 7.26 | 6.09 |  | 
2 | AAAUCGGCGGAGAAGGGACCUUUACCCUAUCGGUCAGGAUAUCCGCUACAUGAGGAUCACCCAUGUGCCGGGUGUCCGCGUGUG |  |  | 22.2 | 12.2
3 | CUGAUGUGAGGAUAUCUACGCCAUGUCUUUGACAUGGCGCAAGAGAAGGCACAUGAGGAUCACCCAUGUUCUUC |  |  | 62.9 | 723
4 | ACAAGAUCAGGAUAUACAUGAGGAUCACCCAUGUUAAUCCAAAAGGGACUUUCUUUAUGUAGAAGGGAUCUUGU |  |  | 31.2 | 85.5
5 | AUUAUAAUUGAAGGAUAUCUAUAUCCAACAUGAGGAUCACCCAUGUUGAGGAUCACCCAUGUAAAGGAGAAGGUUAAUUAUAAU |  | 24.6 |  | 
6 | ACUGUGCAUUAGAAGGGUGCGCGGCAAUCGCGCACAGGAUAUGAUGACAUGAGGAUCACCCAUGUCUGUGUCACCUGGGUGUCG |  |  | 13.3 | 83.8
7 | UGUUCUAUGUAGAAGGCCCAUAUCUGUACUUAGGGAGGAUAUACAUGAGGAUCACCCAUGUGUAGAGCUGGUGGACUGGUCAGC |  |  | 16.5 | 37.2
8 | AAAACUCGAGGAUAUGCAAAAUGAUUGCGAAAGCAAUCAAAACAUGAGGAUCACCCAUGUAGAAGGCGAGAAAA |  |  | 23.7 | 15.4
9 | GACUGAUUACAGAAGGUGUAAGACAUGAGGAUCACCCAUGUGUAAAAGGGUAUAUUUGAAUAUAACAAGGAUAUGUUUUAAUCA | 75.1 | 49.3 |  | 
10 | GAGCAGUGUAAAUAAACUCAAAUACAUGAGGAUCACCCAUGUAAGGAUAUGCAGUGGAAUACACUGCAGAAGGUACAUCACUGC |  |  | 14.3 | 20.5
11 | GAAGUCUAUUGAGGAUAUCGUUAUCAAAGAUAAUGAGAAGGCAAACAAUCAUGAGGACAUGAGGAUCACCCAUGUUGUGACCAU | 26.6 | 13.6 |  | 
12 | UGGUACUUCGGAGGAUAUCAUGUAGAUACAUGAGGAUCACCCAUGUCGUACGAGAGUACGGAGAUUGAGAAGGCCGAAGUACCU | 31.2 | 16 |  | 
13 | ACGACGAAAGUCGAACGAUGUAGCAGAAGGACAUGAGGAUCACCCAUGUCAGCUGUGACCUCAAAAUAGGAUAUGCUACAUCGA |  |  | 36.6 | 47.6
14 | AAUAGUGACCAGAAGGCGUCGCGUCGAUAGCGACGAGGAUAUGGUGAGUGAGGAGCAAACUCCACAUGAGGAUCACCCAUGUCC | 594 | 89.9 |  | 
15 | UGACCCAUGACAUGAGAUGACAUGAGGAUCACCCAUGUUUACAAGGAUAUGUUGAUGAAACAUCAACAGAAGGUGUAAUGGGCU |  |  | 29.8 | 158
16 | GUUUUUCCUCAUGUACAUGAGGAACAUGAGGAUCACCCAUGUAGAAGGAAUUCUCUUAAAUUAAGUUAGGAUAUACAUAUAUUU |  |  | 464 | 285
17 | UUUUUACGAGGAUAUCGUUUUUUUCACAUGAGGAUCACCCAUGUUGUUUAUGUUGCGUUGCGAGAAGGCGUUUGUU |  |  | 27.4 | 22.8
18 | UUAAAUCAUGUAGGAUAUGCAUGGCGAAGCUACGCAGAAGGACAUGAGGAUCACCCAUGUUAUAGCUAGCCAGUUCGCUGGCAA |  |  | 23.6 | 164
19 | AGCUAGUCAGGAUAUACGAACAUGUCAAAAGACGUGAACCCACAUGAGGAUCACCCAUGUAGAAGGGACUAGCA |  |  | 26 | 65.7
20 | CAGUCUACAGGAUAUACAUGAGGAUCACCCAUGUAAAUUCACUUUCGAUAGUCUACAUGUAGAAGGGUAGACUG |  |  | 15.5 | 18.6
21 | CAACAGUCAGGAUAUGCAAAAAAAAAAAAAAAAAAAAAAAAGCAGAAGGGACAUGAGGAUCACCCAUGUUGUCG |  |  | 30 | 16.7
22 | UAGAGCGCUUGAGGAUAUCGCUUUGUGAUGGUACUCAUGCUUGUUACAUGAGGAUCACCCAUGUGCGAGAAGGCAGGCCGUUAG |  |  | 59.3 | 12.6
23 | AUUAUAUAGACAGGAUAUAGAAUAUUAUUUUAACAUGAGGAUCACCCAUGUAACCUUAUGUGUAGCUAGAAGGGUCAUUUAUUA |  |  | 89.9 | 162
24 | UUGGACGUCGUAGGAUAUGUAGGAUAUUCCUACAUGAGGAUCACCCAUGUUGACAUGGAAGAAGGCCAGAAGGACGAUGUCCAU | 930 | 100 |  | 
25 | AAGCAGGUAAAUAAACUCAAUUACAUGAGGAUCACCCAUGUAUAGGAUAUCGUCAGGAAUACUGACGAGAAGGAUACAUCCUGC |  |  | 17.7 | 63.9
26 | AACCAACAUGAGGAUCACCCAUGUCAACCCAAGCGAGGAUAUCGGAGAAUAACAAUGGGACGAGAAGGCGCGACCU | 72.9 | 47.8 |  | 
27 | UUCGGCGCAGGAUAUACAGUUCUGUGUUGAAUCGGCGCGGGACAUGAGGAUCACCCAUGUAGAAGGGUGUUGAA |  |  | 1160 | 578
28 | CUAUUGGCAGGAUAUGCUUUUUUAGACAUGAGGAUCACCCAUGUGAUGAAUAUUGGGUUUGCAGAAGGGCCUGAAU |  |  | 75.1 | 111

Row | Sequence | apparent Kd [1] [nM] | apparent Kd [2] [nM] | apparent Kd [3] [nM] | apparent Kd [4] [nM]
29 | AACUCAGCAGGAUAUACAUACAAAUCCAUCAUGCCGUUUGAACAUGAGGAUCACCCAUGUAGAAGGGCUCACAC |  |  | 28.7 | 51.5
30 | GAGCUGACAAUAAAUAACUCAAAUACAUGAGGAUCACCCAUGUAGGAUAUGCAGUGGAAUACACUGCAGAAGGACAUAGUCAGC |  |  | 13.4 | 21.8
31 | GCAUACAUUCGAGGAUAUCGGUGAACAAAUUAACGAGAAGGCGAUAUAAUUUUUAAUCUUAUAAACAUGAGGAUCACCCAUGUA | 21.8 | 19.5 |  | 
32 | ACUGGUCGAGGAUAUACAUGAGGAUCACCCAUGUGGUUACGUGACGAUAGUCACGAAUGUAGAAGGCGACCAGU |  |  | 236 | 652
33 | AGUCUGCGAGGAUAUACAUGAGGAUCACCCAUGUGCGAGAUACUAGUGAGGUCGAUUGGUAGAAGGCGCGGACA |  |  | 111 | 66.1
34 | AAAAUCUAUUGAGGAUAUUCAUACACUACAUACGGAGAAGGCAAACAAUCAUGAGGACAUGAGGAUCACCCAUGUUGUGACCAU | 23.4 | 20 |  | 
35 | GUAAAUCAUGUAGGAUAUGCAUGGCGAAGCUACGCAGAAGGACAUGAGGAUCACCCAUGUCUGUCCGUCUGCGAACAGACGGAC |  |  | 23.4 | 174
36 | GAGGUGUUAGGAUAUCGGAGAUGGAGAAGAACGGGAAGAGGCGAGAAGGAACAUGAGGAUCACCCAUGUAGGUG |  |  | 433 | 329
37 | CAGCGAUAGCUGAAUGGUACAUGGGAGGAUAUGGGUUGAACAUGAGGAUCACCCAUGUUAUAAUACUAGAAGGCCCAUGUACCU | 16.6 | 5.45 |  | 
38 | GGUGGACAUGAGGAUCACCCAUGUGAGGAUAUCGGCCGGCUAGUGGUGGCUGGCUUCUCGAGAAGGCGCAUAGU |  |  | 61.8 | 99.7
39 | GGGUACAUCGGAGGAUAUCAUGUAAAUACAUGAGGAUCACCCAUGUCGAUGGAGACAUCGGCGAUUGAGAAGGCCGAUGUACCG | 752 | 17.6 |  | 
40 | UGUGUUAUAGGAUAUACGGGUAUGUGAAUCUCUCCAUCGGUACAUGAGGAUCACCCAUGUAGAAGGAUAAGGUA |  |  | 35.7 | 80.8
41 | GGGUAAUAUCGAGGAUAUGUCUAGACACAUGAGGAUCACCCAUGUAUGUGUAUAGAAGGCGAUAUUAACAGCAUGUUACAUCCC | 48.1 | 20.8 |  | 
42 | GUAUAGGACAGAGGAUAUACGUGCUAGAGAUACUAGCAAAAUUUCCUCACAUGAGGAUCACCCAUGUAGAAGGCUGUCCUAUCG |  |  | 17.1 | 498
43 | GUGUACAGAGGAUAUACAUGAGCUAGGAAACUAGCAACUUCACAUGAGGAUCACCCAUGUAGAAGGCUGUACAC |  |  | 26 | 128
44 | AUACAUGAGGAUCACCCAUGUCGCAGGUUAAGGCCCAAAUCGAGAAGGGAUUCGGUCAAGCCUAAUCAGGAUAUCGGUGGAGCC | 84.3 | 69.6 |  | 
45 | UGUUGUAUUACAGGAUAUCUAUUGUUGUUAUUUAGAGAAGGGUAUUCACAUGAGGAUCACCCAUGUAUAUACGAGGAAGUUGUG | 56 | 56.6 |  | 
46 | GUAGCUAUCGGAGGAUAUUCAUACCGGAAAAGGACAUGAGGAUCACCCAUGUGGCGAAAGCCUUGGGAGAAGGCCGAUAGCUAC | 94.2 | 6.77 |  | 
47 | UUAUGUUAUGUAGGAUAUCACUUUAAUUGAUUAAUAUAUGAAUAUAGAAUUUGAGAAGGACAUUUACAUGAGGAUCACCCAUGU |  |  | 12.3 | 8.5
48 | AGGUAAGAGUUAAUUGUGACGGUGAGAAGGCAAUAGUUUGUGACCGACAUGAGGAUCACCCAUGUUGAGGAUAUCACCACCUAC |  |  | 9.59 | 40.1
49 | ACAUGAGGAUCACCCAUGUUAUCAGGGACUUCAAUUAUUUGUAGAAGGCUGUUUUCUUGUUAGUCAGAGGAUAUACAAUUAAAU |  |  | 12.7 | 14.2
50 | CAGGGUAGAGGAUAUACGUAGGUACAGAUCUGUGUGUUCCUACAUGAGGAUCACCCAUGUAGAAGGCUAGCCUG |  |  | 89.7 | 324
51 | UCGGCGCGAGGAUAUACGUUUGCGCGUUUUCGUUUGCGCGUACAUGAGGAUCACCCAUGUAGAAGGCGCGCGGC |  |  | 13.1 | 13.4
52 | GCACGAGACUAAGGAUAUGGAGUAUCUACAUUAAACAUGAGGAUCACCCAUGUAGGGAGUAUGAUUCAGAAGGUAGAGACGUGC | 157 | 37.3 |  | 
53 | AUCCUACAUGAGGAUCACCCAUGUGACGCCUCGAUAGGAUAUGCGUGUGCCUUGGCGCAUGCAGAAGGAUUGUAGC | 43.6 | 237 |  | 
54 | AUAUUGUGAGGAUAUGAACUUAGUAUCGAAAGAUACUAAGAUCAGAAGGCACAUGAGGAUCACCCAUGUUUCUC |  |  | 77.5 | 402
55 | UGUCGGAGCAGAGGAUAUUACAUGAGGAUCACCCAUGUAUGAACCAAUAGCUGGAAACAGCAAUGUAAGAAGGCUGAUCCGACA |  |  | 11.1 | 146
